According to ChEMBL document CHEMBL2046408, “Design, synthesis and antimicrobial activities of nitroimidazole derivatives containing 1,3,4-oxadiazole scaffold as FabH inhibitors” (Bioorg Med Chem, 2012):
In brackets after ≈: the same amount, converted by molar mass.

Experiments:
[1] = Toxicity in RBC assessed as hemolysis; assay type: cell-based; settings: erythrocyte
[2] = inhibition of Escherichia coli FabH expressed in Escherichia coli BL21 (DE3) cells assessed as [3H]acetyl-CoA after 5 mins by liquid scintillation counting; settings: in the assay text read “after 25 mins” for “after 5 mins”
Method in brief: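 His-tagged E. coli FabH was expressed in kanamycin-selected culture in LB at 37 °C, induced with 0.5 mM IPTG for 4 h, then Ni–NTA purified. Reactions were run in 20 mM sodium phosphate, pH 7.0, with holo-ACP. They were stopped with ice-cold 50% TCA, the protein was pelleted, and ³H incorporation into product was read by liquid scintillation. Inhibitors were added from DMSO stock, final DMSO ≤2%.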

Bacillus subtilis = assay: Antibacterial activity against Bacillus subtilis ATCC 530 after 24 hrs by MTT assay; assay type: functional; settings: ATCC 530, 24 h
Method in brief: (§1)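 Seeded broth in nutrient broth from 24 h bacterial cultures on nutrient agar at 37 °C. Suspension adjusted with sterile saline to 1 × 10⁴–10⁵ CFU. Compounds and reference drugs twofold serially diluted to 100, 50, 25, 12.5, 6.25 … µg/mL. MIC determined by MTT method.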

Staphylococcus aureus = assay: Antibacterial activity against Staphylococcus aureus ATCC 25923 after 24 hrs by MTT assay; assay type: functional; settings: ATCC 25923, 24 h; method in brief: as §1
Pseudomonas aeruginosa = assay: Antibacterial activity against Pseudomonas aeruginosa ATCC 27853 after 24 hrs by MTT assay; assay type: functional; settings: ATCC 27853, 24 h; method in brief: as §1
Escherichia coli = assay: Antibacterial activity against Escherichia coli ATCC 25922/35128 after 24 hrs by MTT assay; assay type: functional; settings: ATCC 25922/35128, 24 h; method in brief: as §1
[3] = inhibition of Escherichia coli FabH expressed in Escherichia coli BL21 (DE3) cells assessed as [3H]acetyl-CoA after 25 mins by liquid scintillation counting

Row | SMILES | LC30 [1] | IC50 [2] | MIC (Bacillus subtilis) | MIC (Staphylococcus aureus) | MIC (Pseudomonas aeruginosa) | MIC (Escherichia coli) | IC50 [3]
1 | Cc1ncc([N+](=O)[O-])n1Cc1nnc(-c2ccc(Cl)cc2)o1 | > 10000 µg/mL | 28.3 µM | 12.5 µg/mL (≈ 39.1 µM) | 25 µg/mL (≈ 78.2 µM) | 12.5 µg/mL (≈ 39.1 µM) | 12.5 µg/mL (≈ 39.1 µM) | 
2 | Cc1ncc([N+](=O)[O-])n1Cc1nnc(-c2ccc(F)cc2)o1 | > 10000 µg/mL | 18.6 µM | 12.5 µg/mL (≈ 41.2 µM) | 25 µg/mL (≈ 82.4 µM) | 25 µg/mL (≈ 82.4 µM) | 12.5 µg/mL (≈ 41.2 µM) | 
3 | Cc1ncc([N+](=O)[O-])n1Cc1nnc(-c2cccc(F)c2)o1 |  |  | > 100 µg/mL | > 100 µg/mL | > 100 µg/mL | > 100 µg/mL | 
4 | COc1cccc(Cc2nnc(Cn3c([N+](=O)[O-])cnc3C)o2)c1 |  |  | 25 µg/mL (≈ 75.9 µM) | 50 µg/mL (≈ 152 µM) | 12.5 µg/mL (≈ 38 µM) | 25 µg/mL (≈ 75.9 µM) | 
5 | Cc1ncc([N+](=O)[O-])n1Cc1nnc(Cc2ccc(Cl)cc2)o1 |  |  | 50 µg/mL (≈ 150 µM) | 25 µg/mL (≈ 74.9 µM) | 12.5 µg/mL (≈ 37.5 µM) | 50 µg/mL (≈ 150 µM) | 
6 | Cc1ccccc1Cc1nnc(Cn2c([N+](=O)[O-])cnc2C)o1 |  |  | 50 µg/mL (≈ 160 µM) | 25 µg/mL (≈ 79.8 µM) | 25 µg/mL (≈ 79.8 µM) | 12.5 µg/mL (≈ 39.9 µM) | 
7 | Cc1ncc([N+](=O)[O-])n1Cc1nnc(Cc2cccc(F)c2)o1 |  |  | > 100 µg/mL | > 100 µg/mL | > 100 µg/mL | > 100 µg/mL | 
8 | COc1ccccc1Cc1nnc(Cn2c([N+](=O)[O-])cnc2C)o1 |  |  | 25 µg/mL (≈ 75.9 µM) | 25 µg/mL (≈ 75.9 µM) | 12.5 µg/mL (≈ 38 µM) | 50 µg/mL (≈ 152 µM) | 
9 | Cc1ncc([N+](=O)[O-])n1Cc1nnc(-c2ccc([N+](=O)[O-])cc2)o1 | > 10000 µg/mL |  | 25 µg/mL (≈ 75.7 µM) | 25 µg/mL (≈ 75.7 µM) | 12.5 µg/mL (≈ 37.8 µM) | 12.5 µg/mL (≈ 37.8 µM) | 40.5 µM
10 | Cc1ncc([N+](=O)[O-])n1Cc1nnc(Cc2ccc([N+](=O)[O-])cc2)o1 |  |  | 25 µg/mL (≈ 72.6 µM) | 50 µg/mL (≈ 145 µM) | 25 µg/mL (≈ 72.6 µM) | 25 µg/mL (≈ 72.6 µM) | 
11 | Cc1ncc([N+](=O)[O-])n1Cc1nnc(Cc2ccc(Br)cc2)o1 |  |  | 50 µg/mL (≈ 132 µM) | 50 µg/mL (≈ 132 µM) | 25 µg/mL (≈ 66.1 µM) | 50 µg/mL (≈ 132 µM) | 
12 | COc1ccccc1-c1nnc(Cn2c([N+](=O)[O-])cnc2C)o1 | > 10000 µg/mL | 4.3 µM | 1.56 µg/mL (≈ 4.95 µM) | 3.13 µg/mL (≈ 9.93 µM) | 1.56 µg/mL (≈ 4.95 µM) | 1.56 µg/mL (≈ 4.95 µM) | 
13 | Cc1ncc([N+](=O)[O-])n1Cc1nnc(Cc2cccc(Br)c2)o1 |  |  | 25 µg/mL (≈ 66.1 µM) | 50 µg/mL (≈ 132 µM) | 6.25 µg/mL (≈ 16.5 µM) | 25 µg/mL (≈ 66.1 µM) | 
14 | Cc1ncc([N+](=O)[O-])n1Cc1nnc(-c2ccc(Br)cc2)o1 | > 10000 µg/mL | 43.8 µM | 12.5 µg/mL (≈ 34.3 µM) | 50 µg/mL (≈ 137 µM) | 25 µg/mL (≈ 68.7 µM) | 25 µg/mL (≈ 68.7 µM) | 
15 | Cc1ncc([N+](=O)[O-])n1Cc1nnc(-c2cccc(Br)c2)o1 | > 10000 µg/mL | 16.9 µM | 6.25 µg/mL (≈ 17.2 µM) | 25 µg/mL (≈ 68.7 µM) | 25 µg/mL (≈ 68.7 µM) | 6.25 µg/mL (≈ 17.2 µM) | 
16 | Cc1ncc([N+](=O)[O-])n1Cc1nnc(Cc2ccc(F)cc2)o1 |  |  | 50 µg/mL (≈ 158 µM) | 25 µg/mL (≈ 78.8 µM) | 12.5 µg/mL (≈ 39.4 µM) | 25 µg/mL (≈ 78.8 µM) | 
17 | Cc1ccccc1-c1nnc(Cn2c([N+](=O)[O-])cnc2C)o1 | > 10000 µg/mL |  | 1.56 µg/mL (≈ 5.21 µM) | 6.25 µg/mL (≈ 20.9 µM) | 3.13 µg/mL (≈ 10.5 µM) | 1.56 µg/mL (≈ 5.21 µM) | 5.1 µM
18 | COc1cccc(-c2nnc(Cn3c([N+](=O)[O-])cnc3C)o2)c1 | > 10000 µg/mL | 9.4 µM | 6.25 µg/mL (≈ 19.8 µM) | 12.5 µg/mL (≈ 39.6 µM) | 12.5 µg/mL (≈ 39.6 µM) | 12.5 µg/mL (≈ 39.6 µM) | 
19 | NC[C@H]1O[C@H](O[C@H]2[C@H](O)[C@@H](O[C@H]3O[C@H](CO)[C@@H](O)[C@H](N)[C@H]3O)[C@H](N)C[C@@H]2N)[C@H](O)[C@@H](O)[C@@H]1O [KANAMYCIN] |  |  | 1.56 µg/mL (≈ 3.22 µM) | 1.56 µg/mL (≈ 3.22 µM) | 3.13 µg/mL (≈ 6.46 µM) | 3.13 µg/mL (≈ 6.46 µM) | 
